For orientation: Ki means a measure of affinity in units of concentration, obtained from inhibition or displacement. Usually Emax stands for the maximal effect, on the per cent scale that the assay sets. For orientation: EC50 means the midpoint of the concentration-response curve.

The structures appear in SMILES notation. A value given as a limit tells only on which side of the number the result lay.

The record followed here is ChEMBL document CHEMBL1140299, “1-Benzhydryl-3-phenylurea and 1-benzhydryl-3-phenylthiourea derivatives: new templates among the CB1 cannabinoid receptor inverse agonists” (J Med Chem, 2005).

The target of assay [1] is Cannabinoid receptor 2 (Homo sapiens) (UniProt P34972). Kind of assay: Displacement of [3H]CP-55940 from human CB2 receptor expressed in CHO cells at 10 uM. The format is cell-based. In outline:
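Competition binding on membranes of cells expressing hCB2 (40 µg per tube) with [3H]-CP-55940 (1 nM) at 30 °C for 1 h. Buffer: 50 mM Tris-HCl, 3 mM MgCl2, 1 mM EDTA, 0.5% BSA, pH 7.4. DMSO stocks diluted 100× into buffer. Nonspecific binding defined with 10 µM HU-210. Bound label collected by filtration on PEI-pretreated GF/B filters and counted by scintillation. Run at least in triplicate.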
(In general: Loss of bound radioactivity is the signal in a displacement assay; it reports binding, not function.)

Assay [2] addresses T1, Cannabinoid receptor 1 (Homo sapiens, UniProt P21554). The assay is described as follows: biochemical. The format is cell-based, CHO.
The target of assay [3] is T1, Cannabinoid receptor 1. The settings on record: at 10 µM.
The target of assay [4] is T1, Cannabinoid receptor 1. Kind of assay: Activity at human CB1 receptor by [35S]GTP-gamma-S binding stimulation assay. The format is functional. A general note: GTPγS resists hydrolysis and so accumulates on activated G proteins.

T1 sequence (P21554 whole entry): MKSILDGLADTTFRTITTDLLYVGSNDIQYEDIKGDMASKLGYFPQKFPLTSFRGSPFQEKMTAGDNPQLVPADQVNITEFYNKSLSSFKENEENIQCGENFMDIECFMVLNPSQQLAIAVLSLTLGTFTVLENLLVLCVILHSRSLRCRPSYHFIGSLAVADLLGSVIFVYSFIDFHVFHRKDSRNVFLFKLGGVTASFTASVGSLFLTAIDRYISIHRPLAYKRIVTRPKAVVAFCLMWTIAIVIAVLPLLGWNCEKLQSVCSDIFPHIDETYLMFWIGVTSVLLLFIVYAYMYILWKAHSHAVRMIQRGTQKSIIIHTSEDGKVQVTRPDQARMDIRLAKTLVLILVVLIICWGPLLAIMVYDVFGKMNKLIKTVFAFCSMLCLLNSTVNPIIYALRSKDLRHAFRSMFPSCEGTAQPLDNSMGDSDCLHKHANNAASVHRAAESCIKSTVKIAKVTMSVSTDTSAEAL
Cannabinoid receptor 2 (Homo sapiens), sequence (P34972 whole entry): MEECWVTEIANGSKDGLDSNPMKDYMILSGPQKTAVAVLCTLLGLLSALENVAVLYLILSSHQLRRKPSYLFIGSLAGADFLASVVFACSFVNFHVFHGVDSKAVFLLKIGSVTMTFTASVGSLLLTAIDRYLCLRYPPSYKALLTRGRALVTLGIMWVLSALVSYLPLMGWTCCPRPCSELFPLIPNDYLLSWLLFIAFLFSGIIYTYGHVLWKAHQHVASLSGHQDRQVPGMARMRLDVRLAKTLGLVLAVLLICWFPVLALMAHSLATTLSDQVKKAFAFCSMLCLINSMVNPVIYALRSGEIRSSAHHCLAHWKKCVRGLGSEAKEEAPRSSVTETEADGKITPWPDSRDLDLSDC

`O=C(Nc1ccccc1)NC(c1ccc(Br)cc1)c1ccc(Br)cc1` displayed an Activity in assay [1] of 38%. Moreover, the Ki on Cannabinoid receptor 1 [2] is 2.9 µM (antagonist). Regarding `CCCCCCc1ccc(NC(=O)NC(c2ccc(Br)cc2)c2ccc(Br)cc2)cc1`, the Activity in assay [1] was < 20%. The same measure, in the same setting: with `O=C(Nc1ccc(F)cc1)NC(c1ccccc1)c1ccccc1` the figure was < 10%. As for `O=C(Nc1ccc(Br)cc1)NC(c1ccc(Br)cc1)c1ccc(Br)cc1`, the Activity in assay [1] came to 22%. In addition, the Emax on Cannabinoid receptor 1 [3] (filed as inverse agonist) is -61%. At Cannabinoid receptor 1 [2], the Ki was 0.5 µM (antagonist). The 50% effective concentration (EC50) at Cannabinoid receptor 1 [4] is 500 nM (inverse agonist). `O=C(Nc1ccc(Br)cc1)NC(c1ccc(I)cc1)c1ccc(I)cc1`: in assay [1], the Activity amounted to 19%. At Cannabinoid receptor 1 [2], the inhibition constant Ki was 0.75 µM (antagonist).

Consider `O=C1N(c2ccccc2)C(=S)NC1(c1ccc(Br)cc1)c1ccc(Br)cc1`, for which the Activity in assay [1] is < 20%. Also, at Cannabinoid receptor 1 [2], the Ki is listed as 3.45 µM (antagonist).

As to `O=C(Nc1ccc(I)cc1)NC(c1ccccc1)c1ccccc1`, in assay [1], the Activity is < 10%. Still for that read-out and setting: with `O=C(Nc1ccc(Br)cc1)NC(c1ccccc1)c1ccccc1` the figure was < 20%.

The compound `O=C(Nc1ccccc1)NC(c1ccc(Cl)cc1)c1ccc(Cl)cc1` displayed an Activity in assay [1] of 23%. Moreover, the Ki on Cannabinoid receptor 1 [2] is listed as 7.05 µM (antagonist). In the case of `O=C(Nc1ccccc1F)NC(c1ccccc1)c1ccccc1`, the Activity in assay [1] is < 10%.

In the case of `S=C(Nc1ccc(Cl)cc1)NC(c1ccc(Br)cc1)c1ccc(Br)cc1`, the Activity in assay [1] came to 29%. In addition, the Emax on Cannabinoid receptor 1 [3] (filed as inverse agonist) was -61%. Moreover, at Cannabinoid receptor 1 [2], the Ki is 1.5 µM (antagonist). For the same compound, the EC50 at Cannabinoid receptor 1 [4] was 1250 nM (inverse agonist).

The compound `CCCCCCc1ccc(NC(=O)NC(c2ccccc2)c2ccccc2)cc1` showed an Activity in assay [1] of 24%. Still for that read-out and setting: with `O=C(Nc1ccc(I)cc1)NC(c1ccc(Br)cc1)c1ccc(Br)cc1` the figure was 34%. `O=C(Nc1ccc(Cl)cc1)NC(c1ccc(Cl)cc1)c1ccc(Cl)cc1` registered an Activity in assay [1] of 24%. Besides, on Cannabinoid receptor 1 [3] (filed as inverse agonist), the Emax is -74%. Moreover, the Ki at Cannabinoid receptor 1 [2] is given as 1.1 µM (antagonist). The EC50 at Cannabinoid receptor 1 [4] is 1050 nM (inverse agonist).

`S=C(Nc1ccccc1)NC(c1ccc(Cl)cc1)c1ccc(Cl)cc1` showed an Activity in assay [1] of 23%. Also, the Ki at Cannabinoid receptor 1 [2] is reported as 2.9 µM (antagonist). The compound `O=C(Nc1ccc(Br)cc1)NC(c1ccc(Cl)cc1)c1ccc(Cl)cc1` showed an Activity in assay [1] of 29%. Also, the Emax at Cannabinoid receptor 1 [3] (filed as inverse agonist) is -66%. For the same compound, at Cannabinoid receptor 1 [2], the Ki was 1.25 µM (antagonist). The 50% effective concentration (EC50) on Cannabinoid receptor 1 [4] is 700 nM (inverse agonist). As to `O=C1NC(c2ccc(F)cc2)(c2ccc(F)cc2)C(=O)N1c1ccccc1`, the Activity in assay [1] was < 20%. For `CCCCCCC(C)(C)c1cc(O)c2c(c1)OC(C)(C)[C@H]1CC=C(CO)C[C@H]21` [DEXANABINOL], the Emax at Cannabinoid receptor 1 [3] (filed as agonist) was 200%. Moreover, the Ki on Cannabinoid receptor 1 [2] was 0.019 µM (antagonist). Also, the concentration giving a half-maximal response (EC50) on Cannabinoid receptor 1 [4] was 0.6 nM (inverse agonist). Take `O=C(Nc1ccc(CO)cc1)NC(c1ccc(Br)cc1)c1ccc(Br)cc1`: in assay [1], the Activity was < 20%. Same read-out and setting: with `O=C1NC(c2ccccc2)(c2ccccc2)C(=O)N1c1ccccc1` the figure was < 20%. The same measure, in the same setting: with `O=C1NC(c2ccc(Br)cc2)(c2ccc(Br)cc2)C(=O)N1c1ccccc1` the figure was < 20%; with `COc1ccc(NC(=O)NC(c2ccccc2)c2ccccc2)cc1`, < 20%; with `O=C(Nc1ccc(Cl)cc1)NC(c1ccccc1)c1ccccc1`, < 20%.

Turning to `O=C(Nc1ccccc1)NC(c1ccccc1)c1ccccc1`, in assay [1], the Activity is < 10%. `O=C(Nc1ccc(Cl)cc1)NC(c1ccc(Br)cc1)c1ccc(Br)cc1`: the Activity in assay [1] was 31%. Moreover, on Cannabinoid receptor 1 [3] (filed as inverse agonist), the Emax is -72%. Further, the Ki on Cannabinoid receptor 1 [2] was 0.65 µM (antagonist). Moreover, the EC50 at Cannabinoid receptor 1 [4] was 450 nM (inverse agonist). Consider `O=C1NC(c2ccccc2)(c2ccccc2)C(=O)N1c1ccc(Br)cc1`, for which the Activity in assay [1] was < 20%. `S=C(Nc1ccc(Cl)cc1)NC(c1ccc(Cl)cc1)c1ccc(Cl)cc1`: the Activity in assay [1] stood at 23%. Further, the Ki on Cannabinoid receptor 1 [2] is 1.9 µM (antagonist). Regarding `O=C1N(c2ccc(Cl)cc2)C(=S)NC1(c1ccc(Br)cc1)c1ccc(Br)cc1`, the Activity in assay [1] is < 20%. Moreover, on Cannabinoid receptor 1 [2], the Ki is recorded as 2.75 µM (antagonist). The compound `S=C(Nc1ccccc1)NC(c1ccc(Br)cc1)c1ccc(Br)cc1` displayed an Activity in assay [1] of 29%. For the same compound, at Cannabinoid receptor 1 [2], the inhibitory constant (Ki) is 1.8 µM (antagonist). `O=C(Nc1ccccc1)NC(c1ccc(F)cc1)c1ccc(F)cc1`: the Activity in assay [1] is < 10%.
